Read-outs that look alike come from different tables or passages of the source.
Key:
[1] = Pharmacokinetics of dasiglucagon in plasma after IV or SC dosing, Phase I trial; assay type: in vivo, human
Procedure, shortened: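 Single IV doses of 0.03, 0.1, 0.3, 0.6 or 1.5 mg from a 4 mg/mL solution diluted with vehicle, after a fast of ≥8 h. One cohort got 0.6 mg SC into the abdomen by prefilled syringe. Plasma sampled over 4 h (IV) or 5 h (SC). Dose proportionality by log–log power-model regression (90% CI of slope). Absolute bioavailability from a linear model of AUC, SC versus IV 0.6 mg.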

plasma glucose [2] = experiment: Plasma glucose response; assay type: in vivo, human
healthy volunteers [3] = assay type: in vivo, human
healthy volunteers [4] = experiment: Cardiac repolarization: by-time point analysis of QTcF; assay type: in vivo, human; conditions: least squares mean
Procedure, shortened: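 Single IV dose of test compound or placebo. Continuous Holter 12-lead ECG with supine rest ≥15 min. Extractions at 45, 30 and 15 min predose and at 5–240 min and 24 h postdose, up to 10 nonoverlapping 10-s replicates per point. Lead II was primary. QTcF=QT/RR^1/3. Analysed in a linear mixed-effects model on ΔQTcF (fixed: time, treatment, interaction; baseline covariate), placebo pooled.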

healthy volunteers [5] = experiment: Concentration-QTc analysis, linear mixed-effects model; assay type: in vivo, human; conditions: not significant at the 0.1 level
healthy volunteers [6] = experiment: Concentration-QTc analysis, Emax model; assay type: in vivo, human; conditions: for ΔΔQTcF estimate at geometric mean Cmax: Emax model prediction, mean (90% CI)
Procedure, shortened: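 Placebo-adjusted ΔQTcF for each subject and time point = individual ΔQTcF minus the estimated time effect at that point. ΔΔQTcF predicted at the geometric mean peak concentration per dose.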

healthy volunteers [7] = assay type: in vivo, human; remark: listed apart in the source
Procedure, shortened: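 Single IV (0.03–1.5 mg) or SC (0.6 mg) dose, or IV placebo. Safety was monitored throughout the study by AE recording, vital signs, clinical laboratory tests, physical examination, 12-lead ECG and injection-site reaction checks. TEAEs were tallied per participant by treatment.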

healthy volunteers [8] = experiment: Antidasiglucagon antibody assessment; set-up: species or system human; conditions: in vivo
[9] = 0.6 mg single subcutaneous dose, other clinical trials; ref not given; cited from earlier work
[10] = system: 8 different human cardiac ion channels (including human ether-a-go-go related gene [hERG]); conditions: 8 channels including hERG; nonclinical studies, ref not given; cited from earlier work
dogs = conditions: cardiovascular telemetry; nonclinical studies, ref not given; cited from earlier work
[11] = cited from earlier work
plasma glucose [12] = conditions: following insulin-induced hypoglycemia; cited from earlier work

CC(C)C[C@H](NC(=O)[C@H](Cc1c[nH]c2ccccc12)NC(=O)[C@H](CCCCN)NC(=O)[C@@H](NC(=O)[C@H](Cc1ccccc1)NC(=O)[C@H](CCC(=O)O)NC(=O)[C@H](CCC(=O)O)NC(=O)[C@H](C)NC(=O)[C@H](CCCNC(=N)N)NC(=O)[C@H](C)NC(=O)C(C)(C)NC(=O)[C@H](CC(=O)O)NC(=O)[C@H](CC(C)C)NC(=O)[C@H](Cc1ccc(O)cc1)NC(=O)[C@H](CCCCN)NC(=O)[C@H](CO)NC(=O)[C@H](Cc1ccc(O)cc1)NC(=O)[C@H](CC(=O)O)NC(=O)[C@H](CO)NC(=O)[C@@H](NC(=O)[C@H](Cc1ccccc1)NC(=O)[C@@H](NC(=O)CNC(=O)[C@H](CCC(N)=O)NC(=O)[C@H](CO)NC(=O)[C@@H](N)Cc1c[nH]cn1)[C@@H](C)O)[C@@H](C)O)C(C)C)C(=O)N[C@@H](CCC(=O)O)C(=O)N[C@@H](CO)C(=O)N[C@H](C(=O)O)[C@@H](C)O [dasiglucagon]
dose proportionality of AUC and Cmax ([1]; IV dose cohorts 0.03 to 1.5 mg, power model): dose-proportional
half-life ([1]; human, plasma, iv): ~18 min
Cmax ([1]; human, plasma, iv, 0.03 mg): 0.568 nM
Cmax ([1]; human, plasma, iv, 0.1 mg): 2.39 nM
Cmax ([1]; human, plasma, iv, 0.3 mg): 6.46 nM
AUC(0-inf) ([1]; human, plasma, iv, 0.6 mg): 4.63 nM·h
Cmax ([1]; human, plasma, iv, 0.6 mg): 10.2 nM
Cmax ([1]; human, plasma, iv, 1.5 mg): 57.9 nM
AUC(0-inf) ([1]; human, plasma, sc, 0.6 mg): 2.36 nM·h
AUC(0-t) ([1]; human, plasma, sc, 0.6 mg): 2.36 nM·h
Cmax ([1]; human, plasma, sc, 0.6 mg): 1.53 nM
bioavailability ([1]; human, plasma, sc, 0.6 mg): ~51%
half-life ([1]; human, plasma, sc, 0.6 mg): ~30 min
Median time to Cmax, glucose (plasma glucose [2]; IV 0.03 mg): 17.5 min
mean maximum glucose concentration (Cmax, glucose) (plasma glucose [2]; IV 0.03 mg, healthy volunteers): 135 mg/dL
Median time to Cmax, glucose (plasma glucose [2]; IV 1.5 mg): 42.5 min
mean maximum glucose concentration (Cmax, glucose) (plasma glucose [2]; IV 1.5 mg, healthy volunteers): 160 mg/dL
plasma glucose level after subcutaneous dosing (plasma glucose [2]; SC 0.6 mg, healthy volunteers): 172 mg/dL
Mean ΔΔHR (healthy volunteers [3]; IV 0.03 mg, 5 minutes postdose (lowest value)): –7.0 bpm
Mean ΔΔHR (healthy volunteers [3]; IV 0.6 mg, 24 hours postdose (highest value)): 7.5 bpm
effect on PR interval (healthy volunteers [3]; IV 0.03 to 1.5 mg): did not have a clinically relevant effect
effect on QRS duration (healthy volunteers [3]; IV 0.03 to 1.5 mg): did not have a clinically relevant effect
mean placebo-corrected change from baseline in heart rate (ΔΔHR) (healthy volunteers [3]; all studied IV doses 0.03 to 1.5 mg): < 10 bpm
Mean ΔΔQTcF (healthy volunteers [4]; IV 0.03 mg, 40 minutes postdose): -3.4 ms
Mean ΔΔQTcF (healthy volunteers [4]; IV 0.1 mg, 180 minutes postdose): 12.3 ms
treatment effect-specific intercept (healthy volunteers [5]): 0.8 ms
Emax (maximum estimated effect on ΔΔQTcF) (healthy volunteers [6]; Emax model, all IV data, P = 0.0137): 3.6 ms
treatment effect–specific intercept (healthy volunteers [6]; Emax model, not significant at the 0.1 level): -0.44 ms
ΔΔQTcF estimate at geometric mean Cmax (healthy volunteers [6]; IV 0.03 mg, n = 36 overall): 1.61 ms
ΔΔQTcF estimate at geometric mean Cmax (healthy volunteers [6]; IV 0.1 mg): 2.61 ms
ΔΔQTcF estimate at geometric mean Cmax (healthy volunteers [6]; IV 0.3 mg): 2.93 ms
ΔΔQTcF estimate at geometric mean Cmax (healthy volunteers [6]; IV 0.6 mg): 3.01 ms
ΔΔQTcF estimate at geometric mean Cmax (healthy volunteers [6]; IV 1.5 mg): 3.13 ms
EC50 (healthy volunteers [6]; read-out: amount that produces half the effect of Emax, Emax model, plasma concentration, not significant at the 0.1 level): 0.426 nM
participants who experienced nausea (healthy volunteers [7]; 0.6 mg SC cohort): 4 out of 6
participants who vomited (healthy volunteers [7]; 0.6 mg SC cohort): 3 out of 6
dizziness (healthy volunteers [7]; SC and IV dasiglucagon cohorts): 2 participants
extravasation (healthy volunteers [7]; SC and IV dasiglucagon cohorts): 2 participants
headache (healthy volunteers [7]; SC and IV dasiglucagon cohorts): 2 participants
nausea (healthy volunteers [7]; SC and IV dasiglucagon cohorts): 9 participants
vomiting (healthy volunteers [7]; SC and IV dasiglucagon cohorts): 4 participants
ECG-related TEAEs or TEAEs in the system organ class cardiac disorders (healthy volunteers [7]; all cohorts): no ECG-related TEAEs
participants reporting treatment-emergent AEs (TEAEs) (healthy volunteers [7]; all dasiglucagon cohorts, 14 out of 42): 33.3%
effect on vital signs or safety laboratory parameters (healthy volunteers [7]; in vivo): No effect
injection site reactions (healthy volunteers [7]; spontaneous pain (0.1 mg IV), hematoma (0.6 mg SC), both mild): Two injection site reactions
cross-reactivity of antibodies to endogenous glucagon (healthy volunteers [8]): no cross-reactivity
maximum concentrations observed in any clinical trial [9]: 5000 to 6000 pmol/L
effect on human cardiac ion channels in vitro [10]: no effect
potential for QTc prolongation in dogs (dogs): no potential for QTc prolongation
stability in aqueous solutions [11]: stable in aqueous solutions
Median time to plasma glucose recovery vs reconstituted lyophilized glucagon (plasma glucose [12]): comparable

From publication PMC9026613 (Current Therapeutic Research, Clinical and Experimental, 2022)
